Reference: ChEMBL document CHEMBL1136718, “Synthesis and cytotoxic activity of carboxamide derivatives of benzo[b][1,6]naphthyridines” (J Med Chem, 2003)

Tests used:
[1] = Ratio of growth inhibitory activity against human Jurkat leukemia cell line (JLD- resistant to doxorubicin) to that of Jurkat leukemia cell line; format: functional
Method in brief: (§1)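 Parent Jurkat (JL_C) cells and the amsacrine-resistant (JL_A) or doxorubicin-resistant (JL_D) sublines each seeded at 3.75 × 10³/well. Cultured 4 days with drug and read by sulforhodamine assay. The ratio is the subline IC50 divided by the JL_C IC50. Duplicate independent assays.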

[2] = Ratio of growth inhibitory activity against human Jurkat leukemia cell line (JLA- resistant to amsacrine) to that of Jurkat leukemia cell line; format: functional; method in brief: as §1
P388 = experiment: Growth inhibitory activity against murine P388 leukemia cells; format: functional, cell-based; details: Mus musculus
Method in brief: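 P388 murine leukemia cells plated at 4.5 × 10³/well and exposed to drug for 3 days. Growth read by [3H]TdR uptake. IC50 is the concentration reducing cell number to 50% of control. Independent assays done in duplicate.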

[3] = tested on: Lewis lung carcinoma cell line; experiment: Growth inhibitory activity against murine Lewis lung carcinoma cell line; format: functional, cell-based; details: Mus musculus
Method in brief: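 Lewis lung carcinoma cells seeded at 10³/well and cultured 4 days with drug. Growth measured by sulforhodamine assay. IC50 is the concentration reducing cell number to 50% of control cultures. Independent duplicate assays.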

Jurkat = experiment: Growth inhibitory activity against human Jurkat leukemia cell line (JLC); format: functional, cell-based
Method in brief: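 Human Jurkat leukemia (JL_C) cells seeded at 3.75 × 10³/well and grown 4 days with drug. Growth read by sulforhodamine assay. IC50 is the drug concentration that reduces cell number to 50% of control cultures. Independent assays run in duplicate.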

Mus musculus [4] = experiment: In vivo antitumor activity against subcutaneous Colon 38 tumors in mice determined as delay in growth after 8.9 mg/kg/day single dose; format: functional
Method in brief: (§2)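 Colon 38 fragments (1 mm³) implanted subcutaneously in one flank of BDF1 mice. Treated at a tumor diameter of about 4-6 mm (7-8 days), five mice per group. A single intraperitoneal dose was given as the hydrochloride in distilled water, 0.01 mL/g. Calipers three times weekly, volume = 0.52a²b. Growth delay is the time for mean volume to reach 4-fold the pretreatment volume.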

Mus musculus [5] = experiment: Number of mice(with Colon 38 tumors) cured after treatment of 8.9 mg/kg/day single dose out of 5 mice; format: functional
Method in brief: (§3)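 BDF1 mice bearing subcutaneous Colon 38 tumors (flank implants of 1 mm³ fragments) were treated at a diameter of about 4-6 mm. They received one intraperitoneal dose of the hydrochloride salt in distilled water, 0.01 mL/g. A cure is a mouse with no measurable tumor 20 days after treatment began, reported over the total mice per group.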

Mus musculus [6] = experiment: In vivo antitumor activity against subcutaneous Colon 38 tumors in mice determined as delay in growth after 5.9 mg/kg/day single dose; format: functional; method in brief: as §2
Mus musculus [7] = experiment: Number of mice(with Colon 38 tumors) cured after treatment of 5.9 mg/kg/day single dose out of 5 mice; format: functional; method in brief: as §3
Mus musculus [8] = experiment: Number of mice(with Colon 38 tumors) cured after treatment of 3.9 mg/kg/day dose given as 3 times in a day for 4 days out of 5 mice; format: functional
Mus musculus [9] = experiment: In vivo antitumor activity against subcutaneous Colon 38 tumors in mice determined as delay in growth after 3.9 mg/kg/day dose given as 3 times in a day for 4 days; format: functional
Mus musculus [10] = experiment: Number of mice(with Colon 38 tumors) cured after treatment of 2.6 mg/kg/day dose given as 3 times in a day for 4 days out of 5 mice; format: functional
Mus musculus [11] = experiment: In vivo antitumor activity against subcutaneous Colon 38 tumors in mice determined as delay in growth after 2.6 mg/kg/day dose given as 3 times in a day for 4 days; format: functional
Mus musculus [12] = experiment: Number of mice(with Colon 38 tumors) cured after treatment of 3.9 mg/kg/day single dose out of 5 mice; format: functional; method in brief: as §3
Mus musculus [13] = experiment: In vivo antitumor activity against subcutaneous Colon 38 tumors in mice determined as delay in growth after 3.9 mg/kg/day single dose; format: functional; method in brief: as §2
Mus musculus [14] = experiment: In vivo antitumor activity against subcutaneous Colon 38 tumors in mice determined as delay in growth after 2.6 mg/kg/day single dose; format: functional; method in brief: as §2
Mus musculus [15] = experiment: Number of mice(with Colon 38 tumors) cured after treatment of 2.6 mg/kg/day single dose out of 5 mice; format: functional; method in brief: as §3
Mus musculus [16] = experiment: Number of mice(with Colon 38 tumors) cured after treatment of 65 mg/kg/day dose given as 2 times in a day for 2 days out of 5 mice; format: functional
Mus musculus [17] = experiment: In vivo antitumor activity against subcutaneous Colon 38 tumors in mice determined as delay in growth after 65 mg/kg/day dose given as 2 times in a day for 2 days; format: functional
Mus musculus [18] = experiment: In vivo antitumor activity against subcutaneous Colon 38 tumors in mice determined as delay in growth after 200 mg/kg/day dose given as 2 times in a day for 7 days; format: functional
Mus musculus [19] = experiment: Number of mice(with Colon 38 tumors) cured after treatment of 200 mg/kg/day dose given as 2 times in a day for 7 days out of 5 mice; format: functional
Mus musculus [20] = experiment: Number of mice(with Colon 38 tumors) cured after treatment of 13.3 mg/kg/day dose given as 3 times in a day for 4 days out of 5 mice; format: functional
Mus musculus [21] = experiment: In vivo antitumor activity against subcutaneous Colon 38 tumors in mice determined as delay in growth after 13.3 mg/kg/day dose given as 3 times in a day for 4 days; format: functional
Mus musculus [22] = experiment: Number of mice(with Colon 38 tumors) cured after treatment of 13.3 mg/kg/day single dose out of 5 mice; format: functional; method in brief: as §3
Mus musculus [23] = experiment: In vivo antitumor activity against subcutaneous Colon 38 tumors in mice determined as delay in growth after 13.3 mg/kg/day single dose; format: functional; method in brief: as §2
Mus musculus [24] = experiment: Number of mice(with Colon 38 tumors) cured after treatment of 5.9 mg/kg/day single dose out of 10 mice; format: functional; method in brief: as §3
Mus musculus [25] = experiment: Number of mice(with Colon 38 tumors) cured after treatment of 8.9 mg/kg/day single dose out of 4 mice; format: functional; method in brief: as §3
Mus musculus [26] = experiment: Number of mice(with Colon 38 tumors) cured after treatment of 3.9 mg/kg/day single dose out of 4 mice; format: functional; method in brief: as §3
Mus musculus [27] = experiment: Number of mice(with Colon 38 tumors) cured after treatment of 30 mg/kg/day single dose out of 5 mice; format: functional
Mus musculus [28] = experiment: In vivo antitumor activity against subcutaneous Colon 38 tumors in mice determined as delay in growth after 30 mg/kg/day single dose; format: functional
Mus musculus [29] = experiment: In vivo antitumor activity against subcutaneous Colon 38 tumors in mice determined as delay in growth after 45 mg/kg/day dose given as 3 times in a day for 4 days; format: functional
Mus musculus [30] = experiment: Number of mice(with Colon 38 tumors) cured after treatment of 45 mg/kg/day dose given as 3 times in a day for 4 days out of 5 mice; format: functional
Mus musculus [31] = experiment: Number of mice(with Colon 38 tumors) cured after treatment of 65 mg/kg/day dose given as 3 times in a day for 4 days out of 5 mice; format: functional
Mus musculus [32] = experiment: In vivo antitumor activity against subcutaneous Colon 38 tumors in mice determined as delay in growth after 65 mg/kg/day dose given as 3 times in a day for 4 days; format: functional

| Structure (SMILES) | Ratio [1] | Ratio [2] | IC50 (P388) | IC50 [3] | IC50 (Jurkat) | further results |
| --- | --- | --- | --- | --- | --- | --- |
| CC[C@@]1(O)C(=O)OCc2c1cc1n(c2=O)Cc2cc3ccccc3nc2-1 [CAMPTOTHECIN] | 1.4 | 2 |  |  |  |  |
| CN(C)CCNC(=O)c1cn(CCN(C)C)c(=O)c2cc3ccccc3nc12 | 1.1 | 0.8 | 0.054 µM | 0.05 µM | 0.123 µM |  |
| Cc1cccc2cc3c(NCCN(C)C)ncc(C(=O)NCCN(C)C)c3nc12 |  |  | 0.0024 µM |  |  | Growth delay (Mus musculus [4]): 6 days; Cures (Mus musculus [5]): 0 |
| Cc1cccc2cc3c(=O)n(CCN(C)C)cc(C(=O)NCCN(C)C)c3nc12 | 0.9 | 0.7 | 0.0068 µM | 0.0037 µM | 0.0085 µM | Growth delay (Mus musculus [6]): 14 days; Cures (Mus musculus [7]): 0 |
| O=C1c2c(O)ccc(O)c2C(=O)c2c(NCCNCCO)ccc(NCCNCCO)c21 [MITOXANTRONE] |  |  |  |  |  | Cures (Mus musculus [8]): 0; Growth delay (Mus musculus [9]): 2 days |
| COc1cccc2c1C(=O)c1c(O)c3c(c(O)c1C2=O)C[C@@](O)(C(=O)CO)C[C@@H]3O[C@H]1C[C@H](N)[C@H](O)[C@H](C)O1 [DOXORUBICIN] | 13 | 4.4 |  |  |  | Cures (Mus musculus [10]): 0; Growth delay (Mus musculus [11]): 8 days |
| COc1cccc2c1C(=O)c1c(O)c3c(c(O)c1C2=O)C[C@@](O)(C(C)=O)C[C@@H]3O[C@H]1C[C@H](N)[C@H](O)[C@H](C)O1 [DAUNORUBICIN] |  |  |  |  |  | Cures (Mus musculus [8]): 0; Growth delay (Mus musculus [9]): 0 days |
| COc1ccc(-n2cc(C(=O)NCCN(C)C)c3nc4c(C)cccc4cc3c2=O)cc1OC | 1.5 | 1.3 | 0.012 µM | 0.0044 µM | 0.0094 µM | Cures (Mus musculus [12]): 4; Growth delay (Mus musculus [13]): >20 days; Growth delay (Mus musculus [14]): 16 days; Cures (Mus musculus [15]): 0 |
| Cc1cc2c3c(cccc3n1)C(=O)c1cccc(C(=O)NCCN(C)C)c1-2 | 2.5 | 2.5 |  |  |  | Cures (Mus musculus [16]): 5; Growth delay (Mus musculus [17]): >20 days |
| CN(C)CCNC(=O)c1cn(C)c(=O)c2cc3ccccc3nc12 |  |  | 0.014 µM |  |  |  |
| CN(C)CCNC(=O)c1cccc2cc3ccccc3nc12 |  |  | 0.071 µM |  |  | Growth delay (Mus musculus [18]): 13 days; Cures (Mus musculus [19]): 0 |
| COc1cc(NS(C)(=O)=O)ccc1Nc1c2ccccc2nc2ccccc12 [AMSACRINE] |  |  |  |  |  | Cures (Mus musculus [20]): 0; Growth delay (Mus musculus [21]): 2 days |
| CCCCn1cc(C(=O)NCCN(C)C)c2nc3c(C)cccc3cc2c1=O | 3 | 2.3 | 0.014 µM | 0.015 µM | 0.051 µM | Cures (Mus musculus [22]): 5; Growth delay (Mus musculus [23]): >20 days; Growth delay (Mus musculus [6]): 18 days; Cures (Mus musculus [7]): 0 |
| Cc1cccc2cc3c(=O)n(C)cc(C(=O)NCCN(C)C)c3nc12 | 7.9 | 5.6 | 0.0021 µM | 0.0017 µM | 0.0067 µM | Cures (Mus musculus [24]): 10; Cures (Mus musculus [25]): 4; Growth delay (Mus musculus [4]): >20 days; Growth delay (Mus musculus [13]): >20 days; Growth delay (Mus musculus [6]): >20 days; Cures (Mus musculus [26]): 4 |
| Cc1cccc2cc3c(=O)n(CCN(C)CCCN(C)CCn4cc(C(=O)NCCN(C)C)c5nc6c(C)cccc6cc5c4=O)cc(C(=O)NCCN(C)C)c3nc12 | 0.4 | 0.3 | 0.022 µM | 0.0047 µM | 0.001 µM |  |
| Cc1cccc2cc3c(O)ncc(C(=O)NCCN(C)C)c3nc12 | 2.6 | 1.9 | 0.011 µM | 0.01 µM | 0.026 µM | Cures (Mus musculus [27]): 0; Growth delay (Mus musculus [28]): 14 days |
| Cc1cccc2cc3c(=O)n([C@@H](C)c4ccccc4)cc(C(=O)NCCN(C)C)c3nc12 | 1.1 | 0.8 | 0.59 µM | 0.161 µM | 1.07 µM |  |
| COc1cc([C@@H]2c3cc4c(cc3[C@@H](O[C@@H]3O[C@@H]5CO[C@@H](C)O[C@H]5[C@H](O)[C@H]3O)[C@H]3COC(=O)[C@H]23)OCO4)cc(OC)c1O [ETOPOSIDE] | 90 | 13 | 0.15 µM | 0.18 µM | 0.16 µM | Growth delay (Mus musculus [29]): 1.5 days; Cures (Mus musculus [30]): 0 |
| CCc1c2c(nc3ccc(OC(=O)N4CCC(N5CCCCC5)CC4)cc13)-c1cc3c(c(=O)n1C2)COC(=O)[C@]3(O)CC [IRINOTECAN] |  |  |  |  |  | Cures (Mus musculus [31]): 0; Growth delay (Mus musculus [32]): 7 days |
